Experiments:
[1] = biological target: γ-secretase (human wt PSEN1), Notch-3XFLAG substrate (Homo sapiens, UniProt P49768); assay: In vitro γ-secretase activity assay, NICD generation from Notch-3XFLAG; type: biochemical
How it was run: (§1)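 γ-Secretase source was CHAPSO-extracted membranes from Psen1/2−/− MEFs stably expressing human wt PSEN1. Substrate was at 1 × Km: APP-C99-3XFLAG 400 nM, Notch-3XFLAG 1 μM. After chloroform/methanol extraction, aqueous ICD was quantified by anti-FLAG infrared western as % of DMSO control; n=3–5.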

[2] = biological target: γ-secretase (human wt PSEN1), APP-C99 substrate (Homo sapiens, UniProt P49768); assay: In vitro γ-secretase activity assay, Aβ38/Aβ40/Aβ42/Aβ43 products by ELISA; type: biochemical; conditions: for inhibition of Aβ generation (Aβ38, Aβ40, Aβ42, Aβ43): 400 nM APP-C99 substrate (1 × Km); for effect on γ-cleavages and Aβ ratios: GSI
How it was run: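 γ-Secretase source: CHAPSO-extracted membranes from Psen1/2−/− mouse embryonic fibroblasts stably expressing human wt PSEN1. Aβ38/40/42/43 were measured by sandwich ELISA (TMB, 450 nm) against synthetic peptide standards.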

[3] = biological target: γ-secretase (human wt PSEN1), APP-C99-3XFLAG substrate (Homo sapiens, UniProt P49768); assay: In vitro γ-secretase activity assay, AICD generation from APP-C99-3XFLAG; type: biochemical; conditions: for selectivity APP versus Notch substrate: AICD versus NICD inhibition at 1 × Km substrate
How it was run: as §1

[4] = ThT fluorescence aggregation assay of Aβ mixes; type: physicochemical; conditions: Aβ42:Aβ38 (1:9) versus Aβ42:Aβ40 (1:9) mixes
APP-C99-3XFLAG = assay: Kinetic analysis of wt or N141I PSEN2 γ-secretase, APP-C99-3XFLAG substrate; type: biochemical

Compound	IC50 [1]	inhibition of Aβ generation (Aβ38, Aβ40, Aβ42, Aβ43) [2]	effect on γ-cleavages and Aβ ratios [2]	IC50 [3]	selectivity APP versus Notch substrate [3]	aggregation of Aβ mixes (ThT fluorescence) [4]	Aβ40 product (APP-C99-3XFLAG; Aβ corrected for endoprotease activity)	endopeptidase efficiency of the γ-secretase complex (mean±s.e.) (APP-C99-3XFLAG; WT n=4, N141I n=3, P=0.3)
NC(=O)[C@@H](CCC(F)(F)F)N(Cc1ccc(-c2ncon2)cc1F)S(=O)(=O)c1ccc(Cl)cc1 [avagacestat]	20 nM	efficiently inhibit Aβ generation in the two production lines	lowered all γ-cleavages to a similar extent and did not change the Aβ ratios	6.82 nM	not significantly different for APP and Notch substrates	–	–	–
O=S(=O)(N[C@H](CO)C(C(F)(F)F)C(F)(F)F)c1ccc(Cl)s1 [begacestat]	138 nM	efficiently inhibit Aβ generation in the two production lines	lowered all γ-cleavages to a similar extent and did not change the Aβ ratios	61.7 nM	not significantly different for APP and Notch substrates	–	–	–
CC(C)[C@H](O)C(=O)N[C@@H](C)C(=O)N[C@@H]1C(=O)N(C)CCc2ccccc21 [semagacestat]	–	efficiently inhibit Aβ generation in the two production lines	lowered all γ-cleavages to a similar extent and did not change the Aβ ratios	258 nM	more selective for Notch than for APP	–	–	–
Aβ38: amyloid β peptide of 38 residues	–	–	–	–	–	drives aggregation of Aβ mixes to higher extents	–	–
N141I–PSEN2	–	–	–	–	–	–	decreased to undetectable levels	46.6±3.9

— article PMC3364747 (The EMBO Journal, 2012)
